Results on three compounds are retold here after ChEMBL document CHEMBL1123180, “Improved glucose tolerance in rats treated with oxazolidinediones” (1986).

Assay [1] relates to Rattus norvegicus. Briefly: Compound was tested for the ability to lower blood sugar level at the dose of 25 mg/kg in fasted rats, by using glucose tolerance test(GTT). The class given is functional. Summed up:
(§1)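 Male albino rats, groups of five or six, fasted 18–24 h. Glucose 1 g/kg given ip; test drug (0.1 to 100 mg/kg) or water (controls) given orally. Tail-vein blood sampled over 0–3 h; glucose (mg/100 mL) measured by Autoanalyser ferricyanide method. Value is percent lowering of blood glucose vs controls at 0.5 h; a lowering of ≥9% is needed for P = 0.05.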

The test system of assay [2] is Rattus norvegicus. Briefly: Ability to lower blood sugar level at the dose of 25 mg/kg in fasted rats, by using glucose tolerance test(GTT).
Assay [3] deals with Rattus norvegicus. Briefly: Ability to lower blood sugar level at the dose of 100 mg/kg in fasted rats, by using glucose tolerance test(GTT). The class given is functional. The essentials:
as §1

For assay [4], the system named is Rattus norvegicus. Briefly: Ability to lower blood sugar level at the dose of 10 mg/kg in fasted rats, by using glucose tolerance test(GTT). The class given is functional. The essentials: as §1
The test system of assay [5] is Rattus norvegicus. Briefly: Compound was tested for the ability to lower blood sugar level at the dose of 25 mg/kg in rats, by using glucose tolerance test(GTT). The class given is functional. The essentials:
as §1

`COc1ccc([N+](=O)[O-])cc1C1OC(=O)NC1=O` (stereo not given) displayed a Blood sugar lowering in the assay with Rattus norvegicus [1] of 17%.
The compound `COc1cccc([N+](=O)[O-])c1C1OC(=O)NC1=O` (stereo not given) showed a Blood sugar lowering in the assay on Rattus norvegicus [2] of 10%.
As for `O=C1NC(=O)C(c2ccccc2)O1` (stereo not given) [PEMOLINE DIONE], the Blood sugar lowering was 35% in the assay on Rattus norvegicus [3], 13% in the assay with Rattus norvegicus [4] and 26% in the assay on Rattus norvegicus [5].
